Test results: paper PMC5594746 (Journal of biomolecular screening, 2016)
pEC50: −log10 of the molar value.

Assays:
V2R + DOX = test: V2R + Dox cAMP counterscreen; type: cell-based; settings: Tet minus promoter inactive, no receptor protein made
Method in brief: (§1)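 Cryopreserved cells carrying tet-regulated hV2R L83Q were thawed and plated at 2,000/well in growth medium. Compound was pin-added (0.4% DMSO), then incubated 17 h at 37 °C, 5% CO2. Cells were stimulated with 5 μM vasopressin (final) in serum-free medium containing 2.5 mM IBMX for 2 h. After 10 min at room temperature, cAMP-Glo was added (19 min), then Kinase-Glo (10 min). Luminescence, inversely proportional to cAMP, was read.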

[1] = tested on: NDI associated V2R mutants; settings: cited from earlier work
V2R = settings: regardless of species tested; cited from earlier work
mutant hV2R [L83Q] = mutant hV2R [L83Q] (Homo sapiens, UniProt P30518, L83Q); test: V2R pharmacoperone cAMP luminescence; type: cell-based; settings: for activity as powder (active = EC50 ≤ 5 μM): de novo powder samples, titration assay, tested for the first time as powders
Method in brief: as §1

| SMILES | activity as powder (active = EC50 ≤ 5 μM) (mutant hV2R [L83Q]) | also measured |
| --- | --- | --- |
| CCOc1ccc2c(c1)C1(CCC(OCCN3CCOCC3)CC1)C(=O)N2S(=O)(=O)c1ccc(C(=O)NC(C)(C)C)cc1OC (stereo not shown) [SR121463] |  | response of + Dox cells (V2R + DOX): non-responsive; number of NDI associated V2R mutants on which active [1]: at least 8; Ki (V2R): low nanomolar |
| CCN(CC)S(=O)(=O)c1ccc(C(=O)Nc2nc3ccc(Cl)cc3s2)cc1 [SR-01000392254] | lack of activity |  |
| COc1ccc2nc(NC(=O)c3ccc(S(=O)(=O)N4CCCCC4)cc3)sc2c1 [SR-01000393329] | lack of activity |  |
| Cc1ccc2nc(NC(=O)c3cc(I)ccc3Cl)sc2c1 [SR-01000405773] | lack of activity |  |
| COc1ccc(-c2csc(NC(=O)c3ccc(S(=O)(=O)N4CC(C)CC(C)C4)cc3)n2)cc1C (stereo not shown) [SR-01000443595] |  | pEC50 (mutant hV2R [L83Q]; de-novo powder sample, CRC format): 7.15 |
| CN[C@@H]1C[C@H]2O[C@@](C)([C@@H]1OC)n1c3ccccc3c3c4c(c5c6ccccc6n2c5c31)C(=O)NC4 [staurosporine, reference compound] |  | % activation, primary screen (mutant hV2R [L83Q]; singlicate, nominal 5.22 μM, normalized to SR121463 high control): ≤ −50% |

Further lines, with some results ahead:

| activity as powder (active = EC50 ≤ 5 μM) (mutant hV2R [L83Q]) | SMILES | also measured |
| --- | --- | --- |
| lack of activity | O=C(Nc1nc2ccc(F)cc2s1)c1ccc(S(=O)(=O)N2CCCCC2)cc1 [SR-01000442043] |  |
| lack of activity | Cc1ccc2nc(NC(=O)c3cccc(Cl)c3)sc2c1 [SR-01000461570] |  |
